Bioassay records: PubChem BioAssay, several laboratories
Compounds with a hit are over-represented: about 2.9% of the library has one in this group of screens.
T cruzi repl: T. cruzi replication inhibition. T. cruzi beta-gal in NIH3T3, luminescence, 90 h. inhibition, % (no concentration beside the values). 300,000 tested, 1.4% active. AID 1885;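 active = mean inhibition across valid replicates above about 55%, limit read from the data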;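 also: signal also drops with host cell toxicity which is not excluded here; 0% = plate median of DMSO wells and 100% = zero luminescence signal; higher percent means less beta-gal luminescence so fewer parasites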
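assay system = mouse NIH/3T3 fibroblasts infected with β-gal-expressing T. cruzi Tulahuen C4 | input = 5,000 NIH/3T3 host cells per well | buffer or medium = DMEM plus 2% FBS | timing = 3 h host attachment, then at least 90 h co-culture | measured by = GalScreen luminescence, 60 min | evaluation = luminescence reflecting intracellular parasite burden, expressed as percent inhibition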
NR1D1 modulator: modulators of human Rev-erb alpha DNA binding; P20393; Rev-erbα–FITC-DNA binding, fluorescence polarization, 90 min; activity, % at 10 µM; 370,000 tested, 0.79% active; AID 1259318;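 active = activity above about 14%, limit read from the data; passing the limit was not always enough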;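 also: 0% = DMSO wells with 35 nM protein and 100% = DMSO wells with 750 nM protein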
Target sequence (P20393 whole entry, looked up): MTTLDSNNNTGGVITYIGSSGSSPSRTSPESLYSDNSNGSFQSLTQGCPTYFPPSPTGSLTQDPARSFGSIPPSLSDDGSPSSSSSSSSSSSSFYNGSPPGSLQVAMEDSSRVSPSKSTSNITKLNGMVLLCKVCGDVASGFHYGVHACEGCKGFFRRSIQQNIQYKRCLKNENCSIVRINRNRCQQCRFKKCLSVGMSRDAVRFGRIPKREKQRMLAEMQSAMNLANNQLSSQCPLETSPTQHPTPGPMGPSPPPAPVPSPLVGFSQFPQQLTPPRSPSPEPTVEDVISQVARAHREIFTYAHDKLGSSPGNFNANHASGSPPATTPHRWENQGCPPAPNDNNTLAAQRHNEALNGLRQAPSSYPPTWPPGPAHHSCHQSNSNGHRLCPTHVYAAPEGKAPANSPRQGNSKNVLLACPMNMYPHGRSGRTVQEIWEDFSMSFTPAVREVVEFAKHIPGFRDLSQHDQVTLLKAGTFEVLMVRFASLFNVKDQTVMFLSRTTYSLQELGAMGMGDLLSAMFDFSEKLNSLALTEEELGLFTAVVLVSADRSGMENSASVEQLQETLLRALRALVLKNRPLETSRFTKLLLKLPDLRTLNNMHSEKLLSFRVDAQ
PG9 Ab binder: binds the HIV-1 gp120 antibody PG9. TR-FRET gp120-PG9 antibody binding. inhibition, % at 6.7 µM. 360,000 tested, 0.43% active; in the data active = inhibition above about 8.5%
H9c2 TAG inh: reduces triacylglycerol accumulation in H9c2 cells; Nile Red lipid (TAG) fluorescence; cells loaded with 200 µM oleic acid; inhibition, % at 12.5 µM; 230,000 tested, 0.66% active; AID 651582;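 active = pattern-corrected inhibition of lipid staining of at least 50% with the nuclear-stain viability signal not falling by more than 50%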;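 also: 0% = DMSO wells and 100% = triacsin C control wells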
iPSC survival up: hiPSC single-cell survival enhancement; AID 602274; 360,000 tested, 0.044% active; survival enhancement, % at 20 µM; ATPlite luminescence; 100% = ROCK inhibitor wells, 0% = DMSO; in the data active = survival enhancement above about 18%;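 also: cells exposed to compounds for 16 hours before the ATP read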
MIN6 prolif: MIN6 beta-cell proliferation induction; MIN6 cells proliferation, ATPlite luminescence, 48 h; cells starved in 0.2% serum; 100% = growth in 10% serum; proliferation, % at 10 µM; 330,000 tested, 0.29% active; AID 2380;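 active = compounds whose signal lies at least 3.5 SD above the mean of all wells on their plate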;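 also: 0% = DMSO-treated cells in low-serum medium and 100% = 10% serum control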
* = called active by the depositor; x = no result given.

SMILES | T cruzi repl | NR1D1 modulator | PG9 Ab binder | H9c2 TAG inh | iPSC survival up | MIN6 prolif
Cc1ccc(C(=O)N/C(=C\c2ccc(-c3ccccc3[N+](=O)[O-])o2)C(=O)NCCCN(C)C)cc1 | 15.8 | -1.1 | -9.4 | x | -0.5 | -6.5
Cc1nc(NC(=O)c2ccc(OCC(C)C)cc2)sc1Cc1ccc2c(c1)OCO2 | 48.9 | -0.7 | -1.1 | 26.1 | -0.8 | -5.6
Cc1cc2cc(CCNS(C)(=O)=O)c(=O)[nH]c2cc1C | 0.0 | 4.7 | -1.5 | 0.5 | 0.5 | -1.7
CCCCn1c(NCc2ccccc2NS(=O)(=O)c2ccc(C)cc2)nc2ccccc21 | 57.1* | -5.4 | 0.6 | 1.9 | 4.2 | -2.1
O=C(Nc1cc(Cl)ccc1O)c1cc(-c2ccco2)on1 | -15.0 | 2.2 | -1.6 | x | -0.2 | 0.8
CCOc1ccc(OCC(O)CNC2CCN(Cc3ccccc3)CC2)cc1 (centres undefined) | 56.6* | -5.3 | 0.1 | 1.7 | -3.2 | -5.5
CCOc1ccc(/C=N/NC(=O)c2ccc(CSc3nc4ccccc4[nH]3)cc2)cc1 | 6.1 | -5.8 | -1.8 | 1.8 | 0.7 | -3.9
CN(Cc1ccccn1)C(=O)C1CCC(=O)N(Cc2cccc(F)c2)C1 (centres undefined) | -3.7 | -7.3 | -0.3 | x | -0.1 | -1.6
Cc1cc(-c2nnc3n2N=C(c2ccccc2Br)CS3)n[nH]1 | -1.1 | -3.6 | -1.1 | 19.0 | -0.4 | -0.8
Cc1cccc2c1NC(C)CC2C (centres undefined) | 58.6* | 1.8 | -0.6 | -28.3 | 3.4 | -0.4
O=C(COc1ccc([N+](=O)[O-])cc1)Nc1ccc(CN2CCOCC2)cc1 | 8.9 | 7.6 | -2.4 | x | -2.3 | 0.1
Nc1nc(-c2ccc(Cl)cc2)c(N=Nc2ccc(S(=O)(=O)N3CCOCC3)cc2)s1 | 59.1* | 10.7 | 1.4 | x | -1.5 | 0.0
Nc1nc(N)c2sc3nc(C(F)(F)F)cc(C(F)(F)F)c3c2n1 | 5.3 | -1.4 | -3.3 | 11.7 | -0.8 | -1.1
COc1ccc(NC(=O)Nc2nnc(C(C)C)s2)cc1 | 18.7 | -0.6 | -0.3 | x | -2.2 | -3.4
COC(CNC(=O)C1CCCCC1C(=O)O)OC (centres undefined) | -4.7 | -5.4 | -4.6 | x | -1.1 | 0.0
CCOc1ccc(NCC(=O)c2ccc(C)cc2)cc1 | 56.7* | -1.0 | -0.1 | -34.4 | 0.2 | -6.7
CC(C)(C)c1cc(CCC(=O)N2CCNCC2)c(C(C)(C)C)cc1O | -8.1 | -1.7 | 2.9 | 55.2* | -1.1 | -4.3
CCOc1ccc(-n2c(SCc3nc(-c4ccc(C)cc4)no3)nnc2-c2ccncc2)cc1 | 58.1* | -5.8 | -0.9 | x | 2.4 | -4.8
Cc1ccc(-n2nnnc2C(Cl)(Cl)c2nnnn2-c2ccc(C)cc2)cc1 | 63.3* | 4.4 | -1.0 | x | -1.6 | -4.5
Oc1ccccc1N=Nc1ccccc1O | 58.7* | 5.9 | -5.5 | x | -4.8 | x
Cc1cc(F)ccc1S(=O)(=O)NCC(c1cccnc1)N1CCc2ccccc21 (centres undefined) | 42.2 | 6.1 | -0.6 | x | -0.4 | -1.3
CCOC(=O)c1c(NC(=O)CN2CCCCC2)sc2c1CCN(C(=O)OCC)C2 | 60.4* | 1.1 | -1.7 | x | 0.8 | -4.2
CC(C)(c1ccccc1)c1ccc(OCC(O)CNC2CCN(Cc3ccccc3)CC2)cc1 (centres undefined) | 61.6* | 4.0 | 1.3 | 23.6 | -2.3 | -7.1
COCc1nnc(NS(=O)(=O)c2ccc(Cl)cc2)s1 | -1.6 | -5.1 | -2.8 | -9.6 | -0.6 | -2.7
COc1ccc(C(=O)CC(=O)C(=O)Nc2ccc(Cl)cc2)cc1 | 2.5 | 3.3 | -3.1 | x | 0.5 | x
SMILES | T cruzi repl | NR1D1 modulator | PG9 Ab binder | H9c2 TAG inh | iPSC survival up | MIN6 prolif
Clc1ccc(-c2cn(-c3ccc(Cl)cc3)c3[n+]2CCCCC3)cc1 | 31.4 | 2.4 | -0.9 | -4.7 | 0.0 | -4.0
O=C(Cc1cccc([N+](=O)[O-])c1)Nc1ccc(C(=O)N2CCCCC2)cc1 | x | 4.3 | 1.0 | -6.3 | 4.9 | -3.5
O=[N+]([O-])c1ccc(/C=N/n2c(CO)nc3ccccc32)s1 | 67.2* | -17.3 | -1.3 | x | -3.3 | -6.1
COc1ccccc1NC(=O)CN(Cc1ccco1)C(=O)c1cc(Cl)c(OC)c(OC)c1 | x | 0.5 | 1.2 | -6.7 | -2.4 | x
CCCC/C=C1/[C@@H](CC)N(Cc2ccc(OC)cc2OC)C2=N[C@H](c3ccccc3)CC(=O)N21 | x | -5.7 | x | x | x | x
O=C(c1ccc(-c2ccccc2)cc1)c1ccc([N+](=O)[O-])cc1 | 20.2 | x | x | x | x | 0.0
CCC(=O)Nc1nnc(-c2cccs2)s1 | 0.5 | -3.8 | -0.9 | -1.1 | -2.0 | 1.2
O=C(/C=C/c1ccccc1)Nc1cccnc1Oc1ccccc1F | 11.5 | -0.2 | 0.6 | 8.2 | -0.4 | -1.2
CN(C(=O)COC(=O)c1ccc(C(C)(C)C)cc1)C1CCS(=O)(=O)C1 (centres undefined) | 0.9 | -5.4 | -1.4 | 7.2 | 0.2 | 5.8
COc1cc(OC)cc(-c2cc3nc(C)c(CCC(=O)NC(C)CCc4ccco4)c(C)n3n2)c1 (centres undefined) | 64.6* | -6.2 | 2.3 | 17.1 | -0.6 | -1.9
CSc1ncnc2c1ncn2CCCNC1CCN(Cc2ccccc2)CC1 | x | -3.7 | 0.4 | 12.5 | -1.5 | x
CCCCCCCn1c2c(c(=N)c3c1CCC3)CCCC2 | 58.7* | 0.5 | 0.1 | 1.5 | -4.3 | x
Cn1c(N)c(C(=O)COC(=O)c2cccs2)c(=O)n(C)c1=O | -4.7 | -2.6 | 0.5 | x | -0.7 | -0.1
Cc1ccc(C(=O)N/C(=C\c2ccc(-c3ccccc3[N+](=O)[O-])o2)C(=O)NCCN(C)C)cc1 | 20.2 | 3.1 | -12.0 | 57.2* | -0.9 | -5.2
Cc1ccc(NC(=O)COc2ccccc2C(=O)Nc2ccccc2)cc1Cl | 24.6 | 0.9 | 2.4 | x | 3.6 | -6.3
CC(C)c1ccc(-c2c(C#N)c(N)nc3c2CCCCC3)cc1 | 3.7 | 2.2 | 2.0 | -1.4 | 11.4 | -1.7
Cc1nc(C(=O)NC2CCCCC2)sc1C1(C)CC(c2cccc([N+](=O)[O-])c2)=NO1 (centres undefined) | 48.4 | -0.9 | -0.3 | -91.5 | -2.8 | -4.7
Cc1occc1-c1nnc(SCC(=O)N(C)c2ccccc2)o1 | x | -2.5 | 2.3 | 8.7 | 0.1 | 0.0
CC(OC(=O)c1ccc2c(=O)n3c(nc2c1)CCC3)C(=O)Nc1ccc(C(N)=O)cc1 (centres undefined) | x | -8.1 | 0.1 | 22.0 | 26.4* | -2.4
Oc1[nH]c2ccccc2c1N=NC(=S)N1CCOCC1 | 56.5* | x | x | 20.1 | -0.3 | -6.1
COc1ccc(OC)c(-c2cc(C(=O)Nc3cccc(Cl)c3)no2)c1 | 55.2* | 9.0 | -1.6 | x | -0.8 | -0.7
COc1ccc(CNC(=O)C(c2ccco2)N(C(=O)CNS(=O)(=O)c2ccccc2)c2ccccc2C)cc1 (centres undefined) | 19.3 | 3.2 | -0.3 | x | -0.3 | -0.6
CS(=O)(=O)c1nc(-c2ccccc2)cc(C(F)(F)F)n1 | 65.1* | x | -2.6 | 12.5 | -1.9 | -5.5
N=c1c2c(-c3ccccc3)c(-c3ccccc3)n(Cc3ccco3)c2ncn1Cc1ccco1 | 56.8* | -4.4 | -2.5 | -12.1 | 1.4 | -5.6
CCOC(=O)c1ccc(NC(=O)c2nc[nH]c2C(=O)NCCNC(=O)c2[nH]cnc2C(=O)Nc2ccc(C(=O)OCC)cc2)cc1 | x | -12.1 | -1.7 | 135.0* | -4.7 | -6.2
